From ChEMBL document CHEMBL3596093, “Synthesis and antimicrobial evaluation of 5-aryl-1,2,4-triazole-3-thione derivatives containing a rhodanine moiety” (2015)
≈ marks a conversion by molar mass, not a printed value.

Key:
Pseudomonas aeruginosa [1] = test: Antibacterial activity against Pseudomonas aeruginosa 2004 after 24 hrs by two-fold serial dilution method; format: functional; conditions: Pseudomonas aeruginosa, 2004, 24 h
Outline: (§1)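 Strains grown to mid-log phase in Mueller-Hinton broth, then diluted 1000-fold in the same broth to about 10^5 CFU/mL. Compounds were made up as DMSO stocks and two-fold serially diluted from a final top concentration of 64 µg/mL. Incubation was 37 °C for 24 h. Growth was read as absorbance at 630 nm on a microplate reader. MIC assays were run in triplicate.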

Escherichia coli [2] = test: Antibacterial activity against Escherichia coli KCTC 1924 after 24 hrs by two-fold serial dilution method; format: functional; conditions: KCTC 1924, 24 h; outline: as §1
Staphylococcus aureus [3] = test: Antibacterial activity against Staphylococcus aureus KCTC 209 after 24 hrs by two-fold serial dilution method; format: functional; conditions: KCTC 209, 24 h; outline: as §1
Escherichia coli [4] = test: Bactericidal activity against Escherichia coli KCTC 1924 after 24 hrs by agar plate method; format: functional; conditions: KCTC 1924, 24 h
Outline: (§2)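 Samples of 5 µL from MIC wells with no visible growth were plated onto fresh Mueller-Hinton agar and incubated a further 24 h at 37 °C. MBC is the lowest concentration giving no visible colony growth on the agar. Assays were run in triplicate.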

Staphylococcus aureus [5] = test: Antibacterial activity against Staphylococcus aureus KCTC 503 after 24 hrs by two-fold serial dilution method; format: functional; conditions: KCTC 503, 24 h; outline: as §1
Staphylococcus aureus [6] = test: Bactericidal activity against Staphylococcus aureus RN4220 after 24 hrs by agar plate method; format: functional; conditions: RN4220, 24 h; outline: as §2
Staphylococcus aureus [7] = test: Antibacterial activity against quinolone-resistant Staphylococcus aureus CCARM 3505 after 24 hrs by two-fold serial dilution method; format: functional; conditions: CCARM 3505, 24 h
Outline: (§3)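 Broth microdilution MIC. Bacteria grown to mid-log phase in Mueller-Hinton broth, diluted 1000-fold, about 10^5 CFU/mL. Compounds from DMSO stocks, two-fold serial dilution from a final 64 µg/mL. Incubation at 37 °C for 24 h. Growth read as absorbance at 630 nm on a microplate reader. Run in triplicate.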

Staphylococcus aureus [8] = test: Antibacterial activity against Staphylococcus aureus RN4220 after 24 hrs by two-fold serial dilution method; format: functional; conditions: RN4220, 24 h; outline: as §3
Escherichia coli [9] = test: Antibacterial activity against Escherichia coli CCARM 1356 after 24 hrs by two-fold serial dilution method; format: functional; conditions: CCARM 1356, 24 h; outline: as §1
Streptococcus mutans [10] = test: Antibacterial activity against Streptococcus mutans 3065 after 24 hrs by two-fold serial dilution method; format: functional; conditions: Streptococcus mutans, 3065, 24 h; outline: as §1
Staphylococcus aureus [11] = test: Antibacterial activity against quinolone-resistant Staphylococcus aureus CCARM 3519 after 24 hrs by two-fold serial dilution method; format: functional; conditions: CCARM 3519, 24 h; outline: as §3
Pseudomonas aeruginosa [12] = test: Antibacterial activity against Pseudomonas aeruginosa 2742 after 24 hrs by two-fold serial dilution method; format: functional; conditions: Pseudomonas aeruginosa, 2742, 24 h; outline: as §1
Staphylococcus aureus [13] = test: Antibacterial activity against methicillin-resistant Staphylococcus aureus CCARM 3506 after 24 hrs by two-fold serial dilution method; format: functional; conditions: CCARM 3506, 24 h; outline: as §3
Candida albicans = test: Antifungal activity against Candida albicans 7535 after 24 hrs by two-fold serial dilution method; format: functional; conditions: Candida albicans, 7535, 24 h
Staphylococcus aureus [14] = test: Antibacterial activity against methicillin-resistant Staphylococcus aureus CCARM 3167 after 24 hrs by two-fold serial dilution method; format: functional; conditions: CCARM 3167, 24 h; outline: as §3
Salmonella typhimurium = test: Antibacterial activity against Salmonella typhimurium 2421 after 24 hrs by two-fold serial dilution method; format: functional, Salmonella enterica subsp. enterica serovar Typhimurium; conditions: Salmonella enterica, 2421, 24 h; outline: as §1
Escherichia coli [15] = test: Ratio of MBC to MIC for Escherichia coli KCTC 1924; format: functional
Outline: (§4)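 The ratio divides MBC by MIC for the same strain. MIC comes from two-fold broth microdilution in Mueller-Hinton broth (about 10^5 CFU/mL, 37 °C, 24 h, absorbance at 630 nm). MBC comes from subculturing 5 µL from clear wells onto Mueller-Hinton agar for another 24 h at 37 °C, taken as the lowest concentration with no colonies.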

Staphylococcus aureus [16] = test: Bactericidal activity against methicillin-resistant Staphylococcus aureus CCARM 3167 after 24 hrs by agar plate method; format: functional; conditions: CCARM 3167, 24 h
Outline: (§5)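 5 µL from each well without visible growth plated on fresh Mueller-Hinton agar, then 37 °C for a further 24 h. MBC is the lowest concentration giving no visible colonies. Run in triplicate.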

Staphylococcus aureus [17] = test: Bactericidal activity against quinolone-resistant Staphylococcus aureus CCARM 3505 after 24 hrs by agar plate method; format: functional; conditions: CCARM 3505, 24 h; outline: as §5
Staphylococcus aureus [18] = test: Bactericidal activity against quinolone-resistant Staphylococcus aureus CCARM 3519 after 24 hrs by agar plate method; format: functional; conditions: CCARM 3519, 24 h; outline: as §5
Streptococcus mutans [19] = test: Bactericidal activity against Streptococcus mutans 3065 after 24 hrs by agar plate method; format: functional; conditions: Streptococcus mutans, 3065, 24 h; outline: as §2
Staphylococcus aureus [20] = test: Bactericidal activity against methicillin-resistant Staphylococcus aureus CCARM 3506 after 24 hrs by agar plate method; format: functional; conditions: CCARM 3506, 24 h; outline: as §5
Staphylococcus aureus [21] = test: Ratio of MBC to MIC for Staphylococcus aureus KCTC 503; format: functional; outline: as §4
Staphylococcus aureus [22] = test: Bactericidal activity against Staphylococcus aureus KCTC 503 after 24 hrs by agar plate method; format: functional; conditions: KCTC 503, 24 h; outline: as §5

Structure (SMILES)	MIC (Pseudomonas aeruginosa [1]) [µg/mL]	MIC (Escherichia coli [2]) [µg/mL]	MIC (Staphylococcus aureus [3]) [µg/mL]	MBC (Escherichia coli [4]) [µg/mL]	MIC (Staphylococcus aureus [5]) [µg/mL]	MBC (Staphylococcus aureus [6]) [µg/mL]	MIC (Staphylococcus aureus [7]) [µg/mL]	MIC (Staphylococcus aureus [8]) [µg/mL]	MIC (Escherichia coli [9]) [µg/mL]	MIC (Streptococcus mutans [10]) [µg/mL]	MIC (Staphylococcus aureus [11]) [µg/mL]	MIC (Pseudomonas aeruginosa [12]) [µg/mL]	MIC (Staphylococcus aureus [13]) [µg/mL]	MIC (Candida albicans) [µg/mL]	MIC (Staphylococcus aureus [14]) [µg/mL]	MIC (Salmonella typhimurium) [µg/mL]	Ratio (Escherichia coli [15])	further results
O=C(O)CN1C(=O)/C(=C/c2ccc(/C=N/n3c(-c4ccccc4Cl)n[nH]c3=S)cc2)SC1=S	> 128	64 (≈ 124 µM)	> 64	128 (≈ 248 µM)	> 64	256 (≈ 496 µM)	> 64	64 (≈ 124 µM)	> 128	> 64	> 64	> 128	> 64	> 64	> 64	> 128	<=4	
Cc1ccccc1-c1n[nH]c(=S)n1/N=C/c1ccc(/C=C2\SC(=S)N([C@@H](Cc3ccccc3)C(=O)O)C2=O)cc1	> 128	64 (≈ 109 µM)	> 64	64 (≈ 109 µM)	16 (≈ 27.3 µM)	64 (≈ 109 µM)	16 (≈ 27.3 µM)	16 (≈ 27.3 µM)	> 128	8 (≈ 13.7 µM)	16 (≈ 27.3 µM)	> 128	16 (≈ 27.3 µM)	> 64	16 (≈ 27.3 µM)	> 128	<=4	MBC (Staphylococcus aureus [16]): 32 µg/mL (≈ 54.6 µM); MBC (Staphylococcus aureus [17]): 64 µg/mL (≈ 109 µM); MBC (Staphylococcus aureus [18]): > 128 µg/mL; MBC (Streptococcus mutans [19]): 16 µg/mL (≈ 27.3 µM); MBC (Staphylococcus aureus [20]): 64 µg/mL (≈ 109 µM); Ratio (Staphylococcus aureus [21]): <=4; MBC (Staphylococcus aureus [22]): 32 µg/mL (≈ 54.6 µM)
